Usually GI50 stands for the concentration at which growth is held to half of that of the control. A low value points to more potent growth inhibition. By logP is commonly meant a log measure of how a compound divides between an organic and an aqueous phase. The term pKi denotes −log10 of the Ki, conventionally taken in molar units. A higher pKi goes with a small Ki.

pKi: −log10 of the molar value.

In one series the test system is NCI-H460. In words: Growth inhibition of human NCI-H460 cells after 48 hrs by sulforhodamine B assay. The class given is functional. The settings on record: NCI-H460, 48 h. In short, it runs like this:
(§1)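 Yamori 39-line human cancer panel, NCI method with modifications. Cells plated in RPMI 1640 plus 5% FBS, attached overnight, then exposed 48 h to compound at 10^-8, 10^-7, 10^-6, 10^-5 and 10^-4 M. Sulforhodamine B staining read at 525 nm; % growth = 100[(T−T0)/(C−T0)] from duplicate-point averages, with T0 the time-zero absorbance. GI50 is the concentration giving 50.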
With `CC1(C)CC[C@@H]2CC(=O)O[C@@H](CO)CC(=O)O[C@@H]3C[C@@H](CCCCc4c(Br)cc(Br)c(O)c4Br)O[C@@]1(C3)O2`, growth was halved (GI50) at 3.24 µM.

Another series relates to NCI-H226. In words: Growth inhibition of human NCI-H226 cells after 48 hrs by sulforhodamine B assay. The settings on record: NCI-H226, 48 h. The class given is functional. In short, it runs like this: as §1
For orientation: The SRB assay estimates cell density from bound dye.
`CC1(C)CC[C@@H]2CC(=O)O[C@@H](CO)CC(=O)O[C@@H]3C[C@@H](CCCCc4c(Br)cc(Br)c(O)c4Br)O[C@@]1(C3)O2`: the GI50 was 16.2 µM.

The test system of a further series is NCI-H522. In words: Growth inhibition of human NCI-H522 cells after 48 hrs by sulforhodamine B assay. The settings on record: NCI-H522, 48 h. The class given is functional. An outline of the steps: as §1
On to `CC1(C)CC[C@@H]2CC(=O)O[C@@H](CO)CC(=O)O[C@@H]3C[C@@H](CCCCc4c(Br)cc(Br)c(O)c4Br)O[C@@]1(C3)O2`, for which the 50% growth inhibitory concentration (GI50) is 20.4 µM. This lies in the double-digit micromolar range.

The next series deals with HCT-116. In words: Growth inhibition of human HCT116 cells after 48 hrs by sulforhodamine B assay. The class given is functional. The following applies: HCT-116, 48 h. In short, it runs like this: as §1
Regarding `CC1(C)CC[C@@H]2CC(=O)O[C@@H](CO)CC(=O)O[C@@H]3C[C@@H](CCCCc4c(Br)cc(Br)c(O)c4Br)O[C@@]1(C3)O2`, the GI50 was 17.8 µM.

A further series concerns NCI-H23. As to the kind of experiment: Growth inhibition of human NCI-H23 cells after 48 hrs by sulforhodamine B assay. Format: functional. The following applies: NCI-H23, 48 h. In short, it runs like this:
as §1
As to `CC1(C)CC[C@@H]2CC(=O)O[C@@H](CO)CC(=O)O[C@@H]3C[C@@H](CCCCc4c(Br)cc(Br)c(O)c4Br)O[C@@]1(C3)O2`, the GI50 was 14.1 µM.

A further series relates to HCT-15. In words: Growth inhibition of human HCT15 cells after 48 hrs by sulforhodamine B assay. Format: functional. The following applies: HCT-15, 48 h. An outline of the steps:
as §1
As for `CC1(C)CC[C@@H]2CC(=O)O[C@@H](CO)CC(=O)O[C@@H]3C[C@@H](CCCCc4c(Br)cc(Br)c(O)c4Br)O[C@@]1(C3)O2`, the GI50 was 18.2 µM.

In the next series the test system is KM12. In words: Growth inhibition of human KM12 cells after 48 hrs by sulforhodamine B assay. The class given is functional. The following applies: KM12, 48 h. An outline of the steps:
as §1
For the compound `CC1(C)CC[C@@H]2CC(=O)O[C@@H](CO)CC(=O)O[C@@H]3C[C@@H](CCCCc4c(Br)cc(Br)c(O)c4Br)O[C@@]1(C3)O2`, the 50% growth inhibitory concentration (GI50) was 16.6 µM.

Another series has as its system HT-29. In words: Growth inhibition of human HT-29 cells after 48 hrs by sulforhodamine B assay. The class given is functional. The settings on record: HT-29, 48 h. An outline of the steps: as §1
`CC1(C)CC[C@@H]2CC(=O)O[C@@H](CO)CC(=O)O[C@@H]3C[C@@H](CCCCc4c(Br)cc(Br)c(O)c4Br)O[C@@]1(C3)O2` showed a 50% growth inhibitory concentration (GI50) of 16.6 µM.

Another series concerns SNB-78. As to the kind of experiment: Growth inhibition of human SNB78 cells after 48 hrs by sulforhodamine B assay. The class given is functional. The following applies: SNB-78, 48 h. An outline of the steps: as §1
`CC1(C)CC[C@@H]2CC(=O)O[C@@H](CO)CC(=O)O[C@@H]3C[C@@H](CCCCc4c(Br)cc(Br)c(O)c4Br)O[C@@]1(C3)O2` showed a GI50 of 47.9 µM.

Test system in the next series: not listed separately
As to the kind of experiment: Growth inhibition of human HCC2998 cells after 48 hrs by sulforhodamine B assay. The class given is functional. The following applies: HCC 2998, 48 h. An outline of the steps:
as §1
The compound `CC1(C)CC[C@@H]2CC(=O)O[C@@H](CO)CC(=O)O[C@@H]3C[C@@H](CCCCc4c(Br)cc(Br)c(O)c4Br)O[C@@]1(C3)O2` had a GI50 of 7.59 µM. This lies in the single-digit micromolar range.

The test system of the next series is SF-539. As to the kind of experiment: Growth inhibition of human SF539 cells after 48 hrs by sulforhodamine B assay. Format: functional. The settings on record: SF-539, 48 h. An outline of the steps: as §1
`CC1(C)CC[C@@H]2CC(=O)O[C@@H](CO)CC(=O)O[C@@H]3C[C@@H](CCCCc4c(Br)cc(Br)c(O)c4Br)O[C@@]1(C3)O2` gave a GI50 of 13.5 µM.

In the next series the test system is SNB-75. In words: Growth inhibition of human SNB75 cells after 48 hrs by sulforhodamine B assay. Format: functional. The following applies: SNB-75, 48 h. An outline of the steps: as §1
Compound `CC1(C)CC[C@@H]2CC(=O)O[C@@H](CO)CC(=O)O[C@@H]3C[C@@H](CCCCc4c(Br)cc(Br)c(O)c4Br)O[C@@]1(C3)O2` showed a GI50 of 26.3 µM. In other words, the double-digit micromolar range.

The subject of the next series is SF-295. In words: Growth inhibition of human SF295 cells after 48 hrs by sulforhodamine B assay. The class given is functional. The following applies: SF-295, 48 h. In short, it runs like this: as §1
Take `CC1(C)CC[C@@H]2CC(=O)O[C@@H](CO)CC(=O)O[C@@H]3C[C@@H](CCCCc4c(Br)cc(Br)c(O)c4Br)O[C@@]1(C3)O2`: the GI50 is 13.2 µM. This lies in the double-digit micromolar range.

The test system of a further series is U-251. As to the kind of experiment: Growth inhibition of human U251 cells after 48 hrs by sulforhodamine B assay. The following applies: U-251, 48 h. Format: functional. In short, it runs like this:
as §1
In turn, `CC1(C)CC[C@@H]2CC(=O)O[C@@H](CO)CC(=O)O[C@@H]3C[C@@H](CCCCc4c(Br)cc(Br)c(O)c4Br)O[C@@]1(C3)O2` had a 50% growth inhibitory concentration (GI50) of 16.2 µM. This counts as double-digit micromolar.

A further series deals with SF-268. In words: Growth inhibition of human SF268 cells after 48 hrs by sulforhodamine B assay. The class given is functional. The following applies: SF-268, 48 h. An outline of the steps: as §1
`CC1(C)CC[C@@H]2CC(=O)O[C@@H](CO)CC(=O)O[C@@H]3C[C@@H](CCCCc4c(Br)cc(Br)c(O)c4Br)O[C@@]1(C3)O2`: the GI50 was 20.9 µM.

A further series deals with MCF7. In words: Growth inhibition of human MCF7 cells after 48 hrs by sulforhodamine B assay. The class given is functional. The settings on record: MCF7, 48 h. In short, it runs like this:
as §1
In the case of `CC1(C)CC[C@@H]2CC(=O)O[C@@H](CO)CC(=O)O[C@@H]3C[C@@H](CCCCc4c(Br)cc(Br)c(O)c4Br)O[C@@]1(C3)O2`, the concentration for 50% growth inhibition (GI50) is 19.5 µM.

The next series concerns MDA-MB-231. As to the kind of experiment: Growth inhibition of human MDA-MB-231 cells after 48 hrs by sulforhodamine B assay. The class given is functional. The settings on record: MDA-MB-231, 48 h. An outline of the steps: as §1
In the case of `CC1(C)CC[C@@H]2CC(=O)O[C@@H](CO)CC(=O)O[C@@H]3C[C@@H](CCCCc4c(Br)cc(Br)c(O)c4Br)O[C@@]1(C3)O2`, halving of growth (GI50) required 12 µM. That is a double-digit micromolar value.

Test system in the next series: not listed separately
In words: Growth inhibition of human BSY1 cells after 48 hrs by sulforhodamine B assay. Format: functional. The following applies: BSY-1, 48 h. An outline of the steps: as §1
Compound `CC1(C)CC[C@@H]2CC(=O)O[C@@H](CO)CC(=O)O[C@@H]3C[C@@H](CCCCc4c(Br)cc(Br)c(O)c4Br)O[C@@]1(C3)O2` gave a GI50 of 21.4 µM.

Test system in a further series: not listed separately
In words: Growth inhibition of human HBC5 cells after 48 hrs by sulforhodamine B assay. The settings on record: HBC5, 48 h. Format: functional. In short, it runs like this:
as §1
With `CC1(C)CC[C@@H]2CC(=O)O[C@@H](CO)CC(=O)O[C@@H]3C[C@@H](CCCCc4c(Br)cc(Br)c(O)c4Br)O[C@@]1(C3)O2`, the 50% growth inhibitory concentration (GI50) was 22.9 µM. This counts as double-digit micromolar.

Test system in the next series: not listed separately
In words: Growth inhibition of human HBC4 cells after 48 hrs by sulforhodamine B assay. The settings on record: HBC4, 48 h. Format: functional. An outline of the steps: as §1
For `CC1(C)CC[C@@H]2CC(=O)O[C@@H](CO)CC(=O)O[C@@H]3C[C@@H](CCCCc4c(Br)cc(Br)c(O)c4Br)O[C@@]1(C3)O2`, growth was halved (GI50) at 0.871 µM.

Test system in another series: not listed separately
In words: Octanol-water partition coefficient, log P of the compound by HPLC analysis. Format: physicochemical.
Conditions: not given
In short, it runs like this:
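log P was estimated from HPLC retention, with column dead time measured using unretained formamide.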
For the compound `CC1(C)CC[C@@H]2CC(=O)O[C@@H](CO)CC(=O)O[C@@H]3C[C@@H](CCCCc4c(Br)cc(Br)c(O)c4Br)O[C@@]1(C3)O2`, the logP came to 5.5.

For another series, the target named is T1, Protein kinase C delta type (Homo sapiens, UniProt Q05655). As to the kind of experiment: Inhibition of [3H]PDBu binding to PKCdelta-C1A domain peptide (unknown origin).
T1 sequence (Q05655 whole entry, the tested form may be a part): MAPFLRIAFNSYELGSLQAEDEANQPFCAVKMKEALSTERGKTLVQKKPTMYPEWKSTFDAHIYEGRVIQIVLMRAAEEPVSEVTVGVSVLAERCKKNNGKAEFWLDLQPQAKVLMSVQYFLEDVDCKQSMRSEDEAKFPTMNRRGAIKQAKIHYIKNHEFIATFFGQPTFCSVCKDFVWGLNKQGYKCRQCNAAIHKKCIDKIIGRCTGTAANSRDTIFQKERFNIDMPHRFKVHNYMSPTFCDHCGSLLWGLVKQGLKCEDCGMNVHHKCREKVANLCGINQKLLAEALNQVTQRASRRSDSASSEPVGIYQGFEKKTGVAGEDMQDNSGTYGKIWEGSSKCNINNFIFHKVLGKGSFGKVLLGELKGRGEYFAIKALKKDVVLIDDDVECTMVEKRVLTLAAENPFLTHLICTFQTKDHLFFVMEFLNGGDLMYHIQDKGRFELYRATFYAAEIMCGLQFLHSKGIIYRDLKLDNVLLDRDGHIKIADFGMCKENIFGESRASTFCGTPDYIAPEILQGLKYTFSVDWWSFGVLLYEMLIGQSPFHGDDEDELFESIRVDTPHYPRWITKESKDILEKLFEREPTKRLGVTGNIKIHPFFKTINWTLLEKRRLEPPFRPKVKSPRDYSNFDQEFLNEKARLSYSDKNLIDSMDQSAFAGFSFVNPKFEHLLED
Conditions: not given
An outline of the steps: (§2)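 Competitive [3H]PDBu binding used 14 or 40 nM PKCδ C1 peptide and 20 nM [3H]PDBu (19.6 Ci/mmol), in 50 mM Tris-maleate (pH 7.4 at 4 °C) with 50 µg/mL phosphatidylserine, 3 mg/mL bovine γ-globulin and varied inhibitor concentrations. IC50 was taken as 50% inhibition of specific binding. Ki was derived by the Sharkey–Blumberg method.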
`CC1(C)CC[C@@H]2CC(=O)O[C@@H](CO)CC(=O)O[C@@H]3C[C@@H](CCCCc4c(Br)cc(Br)c(O)c4Br)O[C@@]1(C3)O2` had a negative-log Ki (pKi) of 7.10.

Another series deals with T1, Protein kinase C delta type. As to the kind of experiment: Inhibition of [3H]PDBu binding to PKCdelta-C1B domain peptide (unknown origin).
Conditions: not given
An outline of the steps:
as §2
As for `CC1(C)CC[C@@H]2CC(=O)O[C@@H](CO)CC(=O)O[C@@H]3C[C@@H](CCCCc4c(Br)cc(Br)c(O)c4Br)O[C@@]1(C3)O2`, the pKi was 8.16.

The values are drawn from ChEMBL document CHEMBL2380295, “Structure-activity studies on the side chain of a simplified analog of aplysiatoxin (aplog-1) with anti-proliferative activity” (Bioorg Med Chem, 2013).
